High-throughput results deposited in PubChem by several laboratories.
HNF4A DNA FP: change in binding of human HNF4 alpha to DNA; actives 0.3% (n = 360,000); activity change, % at 10 µM; HNF4a-FITC DNA binding, fluorescence polarization, 1 h; in the data active = activity change above about 30%, passing the limit was not always enough
TPT1 inhibitor: inhibitors of Candida albicans tRNA 2'-phosphotransferase TPT1; recombinant caTPT1, FP RNA substrate dephosphorylation; inhibition, % at 5 µM; actives 0.81% (n = 300,000); AID 1962;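 active = inhibition above the mean of all tested compounds plus 3 SD, set per screening campaign, cut at about 24% in these data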;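 note: plate controls were DMSO alone for no effect and ferristatin control at 100 nM for full effect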
PP1 counter: counter-screen for PP5 inhibitors: inhibitors of human PP1-alpha | P62136 | purified PP1alpha, OMFP fluorescence | inhibition, % at 6.7 µM | actives 0.9% (n = 320,000) | AID 2235;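 active = inhibition above the mean inhibition of all tested compounds plus 3 SD, computed separately for each screening campaign, cut at about 15% in these data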
Target sequence (P62136 whole entry, looked up): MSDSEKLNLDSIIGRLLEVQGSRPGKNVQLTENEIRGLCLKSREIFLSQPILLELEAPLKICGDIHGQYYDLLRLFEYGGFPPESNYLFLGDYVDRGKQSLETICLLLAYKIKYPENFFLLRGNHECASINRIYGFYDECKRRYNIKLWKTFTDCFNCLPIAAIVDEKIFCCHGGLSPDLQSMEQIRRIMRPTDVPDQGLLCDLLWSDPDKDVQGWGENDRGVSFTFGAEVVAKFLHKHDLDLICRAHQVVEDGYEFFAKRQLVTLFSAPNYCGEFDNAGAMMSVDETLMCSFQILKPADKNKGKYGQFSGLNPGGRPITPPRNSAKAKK
Rpn11 inh: blocks the human proteasome subunit Rpn11; inhibition, % at 20 µM; human 26S proteasome, Ub4-pepOG fluorescence polarization; 20S core pre-blocked with epoxomicin; actives 0.59% (n = 360,000);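 active = inhibition at 20 µM, scaled to each plate's controls, above about 33%, limit read from the data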
Target sequence (O00487 whole entry, looked up): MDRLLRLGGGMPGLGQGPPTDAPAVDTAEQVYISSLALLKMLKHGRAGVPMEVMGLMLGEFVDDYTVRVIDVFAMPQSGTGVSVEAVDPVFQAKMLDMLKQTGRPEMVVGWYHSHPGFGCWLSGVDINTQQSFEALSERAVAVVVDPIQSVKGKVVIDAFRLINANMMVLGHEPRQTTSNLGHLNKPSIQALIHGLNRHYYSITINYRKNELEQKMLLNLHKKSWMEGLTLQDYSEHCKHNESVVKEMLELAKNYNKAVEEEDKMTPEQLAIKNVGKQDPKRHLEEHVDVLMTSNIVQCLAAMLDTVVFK
NadD block: NadD (S. aureus) enzyme inhibition. purified NadD enzyme, colorimetric absorbance read-out. inhibition, % at 20 µM. actives 0.78% (n = 360,000). AID 602399; in the data active = inhibition above about 26%
CSN inh: CSN deneddylation inhibition. Q92905. Purified CSN, SCF-Nedd8-OG deneddylation, fluorescence polarization. inhibition, % at 12.5 µM. actives 0.38% (n = 360,000). AID 651999;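 active = pattern-corrected inhibition above about 35%, with an unprinted fluorescence ratio check between 0.5 and 1.5, limit read from the data, passing the limit was not always enough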;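 note: 0% = enzyme with substrate and 100% = substrate without enzyme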
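Test system: Human Csn5 produced in HEK293T cells | Compound: 12.5 µM single point | Times: 90 min, room temperature | Signal: Fluorescence polarization readout | Read-out basis: % inhibition of substrate cleavage by Csn5 | Controls: no-enzyme wells high, enzyme-with-substrate wells low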
TPT1 inh confirm: TPT1 (C. albicans) inhibition, confirmation. recombinant caTPT1, fluorescence polarization, RNase T1 coupled. shares compounds with TPT1 inhibitor. actives 74% (n = 2,400). inhibition, % at 5 µM;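 active = inhibition above the primary screen limit, the mean inhibition of all tested compounds plus 3 SD, cut at about 25% in these data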
RNase T1 counter: counter-screen for TPT1 inhibitors: inhibitors of Aspergillus oryzae RNase T1; AID 2153; actives 83% (n = 2,400); inhibition, % at 5 µM; RNase T1 cleavage, fluorescence polarization, 1536-well; shares compounds with TPT1 inhibitor;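 active = inhibition above the solvent-only control well mean plus 3 SD, limit set per screening run, cut at about 23% in these data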;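 note: plate controls were DMSO wells with enzyme for no effect and wells without RNase T1 for full effect; inhibitors block cleavage so intact labeled substrate keeps polarization high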
* marks the source's active call; other numbers are inactive results. In the library only some 2.7% were active in any assay of this set; here they are far more common.

Results for C/C(=C\c1ccccc1)C1Nc2cccc3cccc(c23)N1 ?
PP1 counter: 4.7

How did CCCCNC(=O)COC(=O)c1c2c(nc3ccccc13)CCC2 do in these assays?
HNF4A DNA FP: -10.6; TPT1 inhibitor: -0.1; PP1 counter: 2.4; Rpn11 inh: -3.0; NadD block: 26.7; CSN inh: 4.8

Results for c1coc(CNc2c3c(nc4ccccc24)CCC3)c1 ?
HNF4A DNA FP: -13.0; TPT1 inhibitor: 25.5*; PP1 counter: -0.4; Rpn11 inh: -35.2; NadD block: -3.7; CSN inh: 8.2; TPT1 inh confirm: 24.4*; RNase T1 counter: 34.7*

How did COc1cccc(/C=C2/CN(C)CC3=C2OC(N)=C(C#N)C3c2cccc(OC)c2)c1 (centres undefined) do in these assays?
HNF4A DNA FP: 10.0; TPT1 inhibitor: 40.1*; PP1 counter: 3.4; Rpn11 inh: 33.6; NadD block: 18.3; CSN inh: 12.2; TPT1 inh confirm: 25.1*; RNase T1 counter: 33.5*

Results for CCOc1ccc2nc(/N=C/c3nc(-c4ccc(Br)cc4)oc3O)sc2c1 ?
HNF4A DNA FP: 13.6; TPT1 inhibitor: 50.2*; PP1 counter: -3.1; NadD block: 20.4; CSN inh: 10.6; TPT1 inh confirm: 57.7*; RNase T1 counter: 67.6*

How did CC(C)C[C@@H](CNCC(=O)[C@H](CC(C)C)NC(=O)c1[nH]cnc1C(=O)N[C@@H](C)CN)NC(=O)c1nc[nH]c1C(=O)N[C@@H](Cc1ccccc1)C(=O)O do in these assays?
HNF4A DNA FP: 1.4; Rpn11 inh: -11.8; NadD block: 25.1; CSN inh: 0.0

What do the screens show for `Cc1ccc(CNC(=O)Cc2csc(Nc3nc(=S)[nH]c4ccccc34)n2)cc1`?
TPT1 inhibitor: 0.6; PP1 counter: 2.8

How did CC(NS(=O)(=O)c1ccc([N+](=O)[O-])cc1)C(c1cccs1)N1CCOCC1 (centres undefined) do in these assays?
HNF4A DNA FP: -0.3; TPT1 inhibitor: 36.0*; PP1 counter: -2.9; Rpn11 inh: 1.2; NadD block: -3.1; CSN inh: -3.1; TPT1 inh confirm: 5.9; RNase T1 counter: 10.8

How did CC(=O)c1cccc(NC(=O)Nc2ccccc2)c1 do in these assays?
HNF4A DNA FP: 0.8; TPT1 inhibitor: 2.3; PP1 counter: -1.7; Rpn11 inh: -0.2; NadD block: -3.8; CSN inh: 3.8

How did CCOC(=O)/C(C#N)=C/N=c1ccc(C)cn1C do in these assays?
HNF4A DNA FP: 2.0; TPT1 inhibitor: -0.6; PP1 counter: -4.6; Rpn11 inh: 5.7; NadD block: 1.3; CSN inh: 0.1

What do the screens show for `N#C/C(=C\c1ccc(O)c(O)c1)C(=O)c1ccc(O)c(O)c1`?
HNF4A DNA FP: -7.4; TPT1 inhibitor: 26.9*; PP1 counter: -1.0; NadD block: 7.0; CSN inh: 167.2; TPT1 inh confirm: 68.9*; RNase T1 counter: 73.8*

How did Cc1nn(C)cc1CNC(=O)C1C2CCC(C2)C1C(=O)O (centres undefined) do in these assays?
TPT1 inhibitor: -3.1; PP1 counter: -0.7

Results for COc1ccc(N=Cc2sc(O)c3ccccc23)cc1 ?
HNF4A DNA FP: 79.5; TPT1 inhibitor: 147.3*; PP1 counter: -1.6; NadD block: -2.6; CSN inh: 82.2; TPT1 inh confirm: 119.5*; RNase T1 counter: 115.7*

What do the screens show for `C=CCN1C(=O)[C@@H]2Cc3c([nH]c4ccccc34)C(c3ccc(O)cc3)N2C1=S` (some centres undefined)?
HNF4A DNA FP: 46.0*; TPT1 inhibitor: 77.9*; PP1 counter: 1.7; NadD block: -0.8; CSN inh: 30.5; TPT1 inh confirm: 61.9*; RNase T1 counter: 72.8*

Results for NNC(=O)c1ccc(COc2ccc3c(c2)CCC3)cc1 ?
HNF4A DNA FP: 3.2; TPT1 inhibitor: -2.4; PP1 counter: 1.7; Rpn11 inh: 5.0; NadD block: 6.6; CSN inh: -8.4

How did CC(=O)/C(=N/Nc1ccccc1Cl)Sc1nnc(C(O)c2ccccc2)n1-c1ccccc1 (centres undefined) do in these assays?
HNF4A DNA FP: 0.4; TPT1 inhibitor: 47.9*; PP1 counter: 0.9; Rpn11 inh: -8.2; NadD block: -0.4; CSN inh: -6.1; TPT1 inh confirm: 5.8; RNase T1 counter: 5.7

What do the screens show for `CCN(CC)c1ccc(/C=C2/C(=O)c3ccc(C(=O)O)cc3C2=O)cc1`?
HNF4A DNA FP: 82.2*; TPT1 inhibitor: 136.2*; PP1 counter: -8.1; NadD block: 6.4; CSN inh: 90.4; TPT1 inh confirm: 121.5*; RNase T1 counter: 113.9*

What do the screens show for `COc1cc(/C=N/NC(=O)/C(=C\c2ccc([N+](=O)[O-])cc2)NC(=O)c2ccccc2)cc(OC)c1O`?
HNF4A DNA FP: -0.2; TPT1 inhibitor: -0.7; PP1 counter: 3.2; Rpn11 inh: -30.2; NadD block: 9.9; CSN inh: 4.0

What do the screens show for `COc1cc(/C=C2\SC(N)=NC2=O)cc(Br)c1O`?
HNF4A DNA FP: 37.5*; TPT1 inhibitor: 58.9*; PP1 counter: -2.4; NadD block: -3.8; CSN inh: 47.4*; TPT1 inh confirm: 68.7*; RNase T1 counter: 77.9*

Results for CCOC(=O)/C=c1\s/c(=C\c2ccccc2C)c(=O)n1CC(=O)NCc1ccc2c(c1)OCO2 ?
HNF4A DNA FP: 11.3; TPT1 inhibitor: 41.4*; PP1 counter: 6.5; Rpn11 inh: 36.5; NadD block: 5.5; CSN inh: 9.7; TPT1 inh confirm: 30.1*; RNase T1 counter: 42.6*

Results for Cc1cccc2sc(NC(=O)c3cccc(S(=O)(=O)N4CCc5ccccc54)c3)nc12 ?
HNF4A DNA FP: -3.3; TPT1 inhibitor: -0.9; PP1 counter: 2.9; Rpn11 inh: -7.0; NadD block: 12.7; CSN inh: -4.4

How did O=C(NCCc1c[nH]c2ccccc12)C(=O)NCC(c1ccco1)N1CCN(c2ccccc2F)CC1 (centres undefined) do in these assays?
HNF4A DNA FP: 1.7; TPT1 inhibitor: 50.8*; PP1 counter: 3.4; Rpn11 inh: 0.7; NadD block: 0.7; CSN inh: -3.7; TPT1 inh confirm: 1.8; RNase T1 counter: 5.4

How did CCOC(=O)c1c(C)[nH]c(C(=O)OC(C)C(=O)NC2CCCCC2C)c1C (centres undefined) do in these assays?
HNF4A DNA FP: 5.5; PP1 counter: 1.3; Rpn11 inh: 7.5; NadD block: 0.0; CSN inh: -2.6

How did CCOc1ccc2nc(N3C(=O)C(O)=C(C(=O)c4ccco4)C3c3ccco3)sc2c1 (centres undefined) do in these assays?
HNF4A DNA FP: 0.2; PP1 counter: 13.8; Rpn11 inh: 9.8; NadD block: 12.7; CSN inh: 7.1

How did CCOc1ccc(/C=C/C(=O)c2c(O)cc(C)oc2=O)cc1 do in these assays?
HNF4A DNA FP: 0.6; TPT1 inhibitor: 45.3*; PP1 counter: -0.8; Rpn11 inh: 14.7; NadD block: -2.4; CSN inh: 3.7; TPT1 inh confirm: 10.6; RNase T1 counter: 10.3
